The structures appear in SMILES notation. Where “and” joins values, the source holds several entries; their conditions need not be identical. Identical values can stand only once. Like-named read-outs stand apart in the source and are kept apart here.

These results are taken from publication PMC8752533 (European Journal of Drug Metabolism and Pharmacokinetics, 2021).

A short description of data set [1]: Phase I DDI study with rifampicin: safety and tolerability. It counts as in vivo, human (healthy male volunteers). Particulars: for Participants with any AE: 16 participants per treatment.
A short description of data set [2]: Phase I DDI study with rifampicin: plasma pharmacokinetics of BI 425809. Particulars: for AUC(0-inf): AUC0-∞. The format is in vivo, human (healthy male volunteers).
The next data set concerns the target CYP3A5 (Homo sapiens, UniProt P20815). Nature of the data set: Metabolism of BI 425809 by recombinant CYP isoforms. The format is in vitro ADME.
A further data set has as its system human liver microsomes. Nature of the data set: Turnover of BI 425809 in human liver microsomes. Particulars: BI 425809 0.2, 2, 10 μM; up to 60 min. It counts as in vitro ADME. (Liver microsomes are a subcellular fraction often used to study metabolism.)
The conditions of data set [3]: doses up to 75 mg in healthy volunteers; cited from earlier work.
The nature of data set [4]: Phase I DDI study with itraconazole: safety and tolerability. Particulars: for Treatment-related AEs / Participants with any AE / Gastrointestinal disorders / General disorders and administration site conditions / Infections and infestations / Musculoskeletal and connective tissue disorders / Nervous system disorders / Vascular disorders: DDI + itraconazole study; for Participants with any AE: 16 participants per treatment; for Gastrointestinal disorders / General disorders and administration site conditions / Infections and infestations / Musculoskeletal and connective tissue disorders / Nervous system disorders / Vascular disorders: system organ class. It counts as in vivo, human (healthy male volunteers). Summed up:
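Healthy males aged 18–50, BMI 18.5–29.9, received a single oral 25 mg test compound dose alone in period 1. In period 2 the same dose was given on day 4 of oral itraconazole, 200 mg QD on days 2–10. Washout was ≥16 days. Dosing followed a standardised breakfast, with 240 ml water. Safety was scored as frequency n (%) of AEs by system organ class, including physical exam findings, alongside labs, vital signs and 12-lead ECG.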

A short description of data set [5]: Analyte stability in human plasma samples containing tripotassium EDTA. The format is physicochemical. Particulars: human plasma with tripotassium EDTA, -20 °C.
Data set [6] concerns the target CYP3A4 (Homo sapiens, UniProt P08684). The format is in vitro ADME. Particulars: rCYP3A4, NADPH, up to 60 min.
In data set [7] the test system is cerebrospinal fluid glycine levels. Particulars: multiple oral administrations, doses as low as 10 mg, dose-dependent; cited from earlier work.
The test system of another data set is CYP3A. Nature of the data set: BI 425809 metabolism by human hepatocytes. It counts as in vitro ADME. Particulars: erythromycin 30 µM, all BI 425809 concentrations evaluated.
Data set [8] can be described thus: Phase I DDI study with itraconazole: plasma pharmacokinetics of BI 425809. It counts as in vivo, human (healthy male volunteers). Particulars: for AUC(0-inf): AUC0-∞.
The subject of data set [9] is CYP3A4. Particulars: human liver microsomes; CYP3A4 inhibitor ketoconazole.
Where [10] appears, read: DDI + rifampicin study, system organ class.
[11] abbreviates: BI 425809 + rifampicin relative to BI 425809 alone.
[12] abbreviates: male, human, plasma, oral, 25 mg.
The mark [13] stands for this setting: male, human, plasma, oral, 25 mg, gMean, BI 425809 25 mg alone, N = 16.
The mark [14] stands for this setting: BI 425809 + itraconazole relative to BI 425809 alone.

Sequence of CYP3A5 (P20815 whole entry, canonical isoform): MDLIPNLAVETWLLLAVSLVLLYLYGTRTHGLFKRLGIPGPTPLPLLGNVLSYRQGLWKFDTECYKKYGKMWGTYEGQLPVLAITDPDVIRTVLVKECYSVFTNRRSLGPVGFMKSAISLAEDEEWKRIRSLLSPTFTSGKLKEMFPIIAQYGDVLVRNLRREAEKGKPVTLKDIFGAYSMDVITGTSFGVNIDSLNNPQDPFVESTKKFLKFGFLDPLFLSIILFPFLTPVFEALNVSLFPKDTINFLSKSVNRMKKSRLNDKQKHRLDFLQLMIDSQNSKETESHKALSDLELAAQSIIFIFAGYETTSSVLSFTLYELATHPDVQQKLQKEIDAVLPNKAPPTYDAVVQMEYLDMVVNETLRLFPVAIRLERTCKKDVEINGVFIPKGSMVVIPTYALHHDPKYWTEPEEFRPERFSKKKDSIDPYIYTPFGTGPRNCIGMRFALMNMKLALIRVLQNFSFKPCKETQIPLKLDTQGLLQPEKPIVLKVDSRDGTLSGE
Sequence of CYP3A4 (Homo sapiens, UniProt P08684) (P08684 whole entry): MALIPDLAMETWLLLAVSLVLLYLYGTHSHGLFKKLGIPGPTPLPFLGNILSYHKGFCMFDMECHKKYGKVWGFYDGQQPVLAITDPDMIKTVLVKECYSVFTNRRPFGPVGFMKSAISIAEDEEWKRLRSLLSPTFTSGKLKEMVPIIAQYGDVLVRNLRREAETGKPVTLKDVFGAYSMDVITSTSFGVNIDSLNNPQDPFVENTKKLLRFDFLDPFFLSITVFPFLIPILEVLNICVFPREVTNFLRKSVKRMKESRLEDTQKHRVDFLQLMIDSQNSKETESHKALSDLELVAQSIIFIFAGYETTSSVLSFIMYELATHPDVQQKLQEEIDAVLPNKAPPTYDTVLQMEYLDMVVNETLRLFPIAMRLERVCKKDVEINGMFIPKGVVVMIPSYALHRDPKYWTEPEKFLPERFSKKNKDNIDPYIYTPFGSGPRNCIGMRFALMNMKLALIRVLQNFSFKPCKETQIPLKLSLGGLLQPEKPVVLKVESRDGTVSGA

As to `CO[C@H]1/C=C/O[C@@]2(C)Oc3c(C)c(O)c4c(O)c(c(/C=N/N5CCN(C)CC5)c(O)c4c3C2=O)NC(=O)/C(C)=C\C=C\[C@H](C)[C@H](O)[C@@H](C)[C@@H](O)[C@@H](C)[C@H](OC(C)=O)[C@@H]1C` [Rifampicin, rifampicin, reference compound], in data set [1] (DDI + rifampicin study), the “Participants with Severe AE” value is reported as 0 (0) n (%), the “Treatment-related AEs” value is 16 (100) n (%) and the “Participants with any AE” value is given as 16 (100) n (%). For the same molecule, in data set [1] (setting [10]), the Gastrointestinal disorders is 0 n (%); the “General disorders and administration site conditions” value is listed as 1 (6.3) n (%); the “Renal and urinary disorders” value was 16 (100) n (%); the “Respiratory, thoracic and mediastinal disorders” value is 0 n (%). In [1] (setting [10]), the “Skin and subcutaneous tissue disorders” value was 1 (6.3) n (%). Further, in data set [1] (DDI with rifampicin), the “participants who reported ≥ 1 AE” value was 100% and the “participants with AE considered as drug-related by the investigator” value was 100%.

For `C[C@@H](Oc1ccc(S(C)(=O)=O)cc1C(=O)N1C[C@@H]2C[C@]2(c2cc(C(F)(F)F)on2)C1)C(F)(F)F` [BI 425809], the “CL/F, gMean” value came to 94.6 mL/min in data set [2] (BI 425809 25 mg alone, N = 16); 12.4 mL/min in [8] (BI 425809 25 mg + itraconazole, N = 15); 73.3 mL/min in data set [8] (BI 425809 25 mg alone, N = 16). Besides, in data set [2] (setting [11]), the “AUC0-168, adjusted gMean ratio T/R (90% CI)” value was 10.3% and 10.3 (9.3‒11.3) %. Further, the “AUC0-∞, adjusted gMean ratio T/R (90% CI)” value in data set [2] (setting [11]) is 9.8 (8.8–11.0) %; in data set [8] (setting [14]), 597.0% and 597.0 (514.2‒693.0) %. Moreover, the “Cmax, adjusted gMean ratio T/R (90% CI)” value in data set [2] (setting [11]) is 37.4% and 37.4 (33.0‒43.5) %; in data set [8] (setting [14]), 116.1% and 116.1 (108.0‒124.7) %. For the same molecule, the “AUC0-∞, adjusted gMean” value in [2] (BI 425809 alone (R), inferential analysis) turned out to be 8.596 µM·h. The AUC0-168 ratio in data set [2] (BI 425809 co-administered with rifampicin relative to BI 425809 alone) turned out to be 0.10. The AUC(0-t) in [2] (setting [12]) is 8.22 µM·h; in data set [2] (male, human, plasma, po, 25 mg), 8.22 µM·h; in data set [8] (setting [12]), 10.2 µM·h; in [8] (male, human, plasma, po, 25 mg), 10.2 µM·h. Besides, the half-life in [2] (setting [12]) was 33.4 h. For the same molecule, the AUC(0-inf) was determined as 8.6 µM·h in data set [2] (setting [13]); 0.846 µM·h in [2] (male, human, plasma, oral, adjusted gMean, BI 425809 + rifampicin (T), inferential analysis); 0.837 µM·h in data set [2] (male, human, plasma, oral, gMean, BI 425809 25 mg + rifampicin, N = 15); 11.1 µM·h in data set [8] (male, human, plasma, oral, 25 mg, adjusted gMean, BI 425809 alone (R), inferential analysis); 11.1 µM·h in data set [8] (setting [13]); 66.2 µM·h in data set [8] (male, human, plasma, oral, adjusted gMean, BI 425809 + itraconazole (T), inferential analysis). The AUC(0-inf) in [8] (male, human, plasma, oral, gMean, BI 425809 25 mg + itraconazole, N = 15) stood at 65.3 µM·h. The highest concentration (Cmax) came to 218 nM in data set [2] (read-out: Cmax, adjusted gMean, BI 425809 alone (R), inferential analysis); 218 nM in data set [2] (read-out: Cmax, gMean, BI 425809 25 mg alone, N = 16); 316 nM in [8] (setting [12]); 367 nM in data set [8] (read-out: Cmax, adjusted gMean, BI 425809 + itraconazole (T), inferential analysis). The “% In vitro CYP contribution, Depletion” value at CYP3A5 (CYP3A5, depletion of BI 425809) was approximately 4%. Further, the “depletion of BI 425809” value on CYP3A5 (rCYP3A5, NADPH, up to 60 min) is given as more than 15%; at CYP3A4 [6] it was more than 15%. For the same molecule, the “turnover of BI 425809 in human liver microsomes” value with human liver microsomes is given as “No detectable turnover”. Also, the tolerability entry in data set [3] is “generally well tolerated”; in data set [4] (both DDI studies (itraconazole and rifampicin), 25 mg single oral dose), “well tolerated”. The “Treatment-related AEs” value in data set [4] and in [1] (DDI + rifampicin study) was 0 (0) n (%) in each case. The entries for the “Participants with any AE” value in data set [4] and in data set [1] (DDI + rifampicin study) were 6 (37.5) n (%) and 2 (12.5) n (%), respectively. Besides, the Gastrointestinal disorders in data set [4] and in data set [1] (setting [10]) was 0 n (%) each time. The “General disorders and administration site conditions” value is on record as 1 (6.3) n (%) in data set [4] and 0 n (%) in data set [1] (setting [10]). For the same molecule, the Infections and infestations in data set [4] is on record as 3 (18.8) n (%). Besides, the “Musculoskeletal and connective tissue disorders” value in [4] is 1 (6.3) n (%). Also, the Nervous system disorders in [4] and in [1] (setting [10]) was 1 (6.3) n (%) throughout. Also, the Vascular disorders in [4] is 1 (6.3) n (%). Besides, the results for the “participants who reported ≥ 1 AE” value in data set [4] (DDI with itraconazole) and in data set [1] (DDI with rifampicin) were 37.5% and 12.5%, respectively. In [5], the “period of demonstrated analyte stability” value is 381 days. Moreover, the “mean increase in cerebrospinal fluid glycine levels” value in data set [7] is on record as 50%. In [1] (DDI + rifampicin study), the “Participants with Severe AE” value is 0 (0) n (%). Besides, the “Renal and urinary disorders” value in data set [1] (setting [10]) is reported as 0 n (%). Also, in data set [1] (setting [10]), the “Respiratory, thoracic and mediastinal disorders” value was 1 (6.3) n (%). Moreover, the “Skin and subcutaneous tissue disorders” value in data set [1] (setting [10]) is recorded as 0 n (%). The “inhibition of depletion of BI 425809 by erythromycin” value with CYP3A is 92.1–100% and > 90%. For the same molecule, the “t1/2, gMean” value in data set [8] (BI 425809 25 mg alone, N = 16) stood at 45.5 h. In addition, the “AUC0-167, adjusted gMean ratio T/R (90% CI)” value in data set [8] (setting [14]) is 265.3% and 265.3 (240.9‒292.2) %. For the same molecule, the “extrapolated area of AUC0-∞” value in data set [8] (BI 425809 under itraconazole treatment) is 56%. Further, the “increase in Cmax” value in data set [8] (with itraconazole versus alone) is recorded as approximately 16%.

`CCC(C)n1ncn(-c2ccc(N3CCN(c4ccc(OCC5COC(Cn6cncn6)(c6ccc(Cl)cc6Cl)O5)cc4)CC3)cc2)c1=O` (stereo not shown) [Itraconazole, itraconazole, reference compound]: in data set [4], the “Treatment-related AEs” value is listed as 1 (6.3) n (%); the “Participants with any AE” value is on record as 4 (25.0) n (%); the Gastrointestinal disorders is recorded as 1 (6.3) n (%); the “General disorders and administration site conditions” value was 0 n (%). In addition, in [4], the Infections and infestations is given as 2 (12.5) n (%); the “Musculoskeletal and connective tissue disorders” value is given as 1 (6.3) n (%); the Nervous system disorders is on record as 0 n (%); the Vascular disorders is 0 n (%). In [4] (DDI with itraconazole), the “participants who reported ≥ 1 AE” value came out at 25% and the “participants with AE considered as drug-related by the investigator” value came to 6.3%.

For the molecule `CC(=O)N1CCN(c2ccc(OCC3COC(Cn4ccnc4)(c4ccc(Cl)cc4Cl)O3)cc2)CC1` (stereo not shown) [ketoconazole], the “inhibition of formation of BI 425809 metabolites M530 and M544” value in the data set with CYP3A4 [9] is given as “completely inhibited”.

As a reminder, the AUC(0-t) is the area under the concentration-time curve up to a stated or last time point. A lower AUC(0-t) goes with low exposure. As a reminder, the half-life is the time in which the quantity being followed falls by half. Low readings indicate rapid decline, high ones slow decline. A word on the AUC(0-inf): it is total exposure, with the tail of the curve extrapolated. As usually defined, the Cmax is the highest concentration seen after dosing.
